Data taken from ChEMBL document CHEMBL1141839, “Antifungal jujubogenin saponins from Colubrina retusa” (1999).
Values after ≈ are worked out from the molar mass of the structure shown. Active and inactive are the calls of the source. The calls are words filed in the database; no cut-off is given here.

Experiments:
Aspergillus fumigatus [1] = test: Antifungal activity against Aspergillus fumigatus at 2 ug/mL after 48 hrs; type: functional, organism-based
Outline: (§1)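 A. fumigatus spores gently scraped from fungal growth and used as inoculum in a 96-well adaptation of the NCCLS protocol. Pure compounds at final 50, 10 and 2 μg/mL. Incubated 48 h at 30 °C, with growth read at each concentration. MIC is the lowest tested concentration without growth. Amphotericin B positive control.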

Candida albicans [2] = test: Antifungal activity against Candida albicans at 2 ug/mL after 24 hrs; type: functional, organism-based
Outline: (§2)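 Modified NCCLS broth microdilution in 96-well format. C. albicans grown in SDB to the desired density and seeded into wells. Pure compounds tested at final 50, 10 and 2 μg/mL. Incubated 24 h at 37 °C, with growth scored at each level. MIC is the lowest tested concentration with no growth. Amphotericin B served as positive control.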

Cryptococcus neoformans [3] = test: Antifungal activity against Cryptococcus neoformans at 2 ug/mL after 48 hrs; type: functional, organism-based
Outline: (§3)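 C. neoformans grown in Mycophil broth to the desired density, then seeded into 96-well plates (modified NCCLS microdilution). Pure compounds added at final 50, 10 and 2 μg/mL. Incubation 48 h, 30 °C, with growth assessed per concentration. MIC is the lowest tested level showing no growth. Amphotericin B positive control.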

Cryptococcus neoformans [4] = test: Antifungal activity against Cryptococcus neoformans after 48 hrs; type: functional; outline: as §3
Aspergillus fumigatus [5] = test: Antifungal activity against Aspergillus fumigatus after 48 hrs; type: functional; outline: as §1
Candida albicans [6] = test: Antifungal activity against Candida albicans after 24 hrs; type: functional; outline: as §2

MIC (Cryptococcus neoformans [4]) [µg/mL]	MIC (Aspergillus fumigatus [5]) [µg/mL]	MIC (Candida albicans [6]) [µg/mL]	Structure (SMILES)	other results
–	–	–	C[C@@H]1[C@H](O)[C@@H](C)/C=C/C=C/C=C/C=C/C=C/C=C/C=C/[C@H](O[C@@H]2O[C@H](C)[C@@H](O)[C@H](N)[C@@H]2O)C[C@@H]2O[C@](O)(C[C@@H](O)C[C@@H](O)[C@H](O)CC[C@@H](O)C[C@@H](O)CC(=O)O[C@H]1C)C[C@H](O)[C@H]2C(=O)O	Activity (Aspergillus fumigatus [1]): Active; Activity (Candida albicans [2]): Active; Activity (Cryptococcus neoformans [3]): Active
50 (≈ 47.8 µM)	> 50	> 50	CC(C)=C[C@H]1C[C@](C)(O)[C@@H]2[C@H]3CC[C@@H]4[C@@]5(C)CC[C@H](O[C@@H]6OC[C@H](O)[C@H](O[C@@H]7O[C@H](CO)[C@@H](O)[C@H](O)[C@H]7OC(=O)/C=C/c7ccc(O)cc7)[C@H]6O[C@@H]6O[C@@H](CO)[C@H](O)[C@H]6O)C(C)(C)[C@@H]5CC[C@@]4(C)[C@@]34CO[C@@]2(C4)O1	–
–	–	–	CC(C)=C[C@H]1C[C@](C)(O)[C@@H]2[C@H]3CC[C@@H]4[C@@]5(C)CC[C@H](O[C@@H]6OC[C@H](O)[C@H](O[C@@H]7O[C@H](CO)[C@@H](O)[C@H](O)[C@H]7O)[C@H]6O[C@@H]6O[C@@H](COC(=O)CC(=O)O)[C@H](O)[C@H]6O)C(C)(C)[C@@H]5CC[C@@]4(C)[C@@]34CO[C@@]2(C4)O1	Activity (Cryptococcus neoformans [4]): inactive; Activity (Aspergillus fumigatus [5]): inactive; Activity (Candida albicans [6]): inactive
50 (≈ 55.6 µM)	50 (≈ 55.6 µM)	50 (≈ 55.6 µM)	CC(C)=C[C@H]1C[C@](C)(O)[C@@H]2[C@H]3CC[C@@H]4[C@@]5(C)CC[C@H](O[C@@H]6OC[C@H](O)[C@H](O[C@@H]7O[C@H](CO)[C@@H](O)[C@H](O)[C@H]7O)[C@H]6O[C@@H]6O[C@@H](CO)[C@H](O)[C@H]6O)C(C)(C)[C@@H]5CC[C@@]4(C)[C@@]34CO[C@@]2(C4)O1	–
